# Assay results published in ChEMBL document CHEMBL1145786, “Synthesis and structure-activity relationship of alpha-sulfonylhydroxamic acids as novel, orally active matrix metalloproteinase inhibitors for the treatment of osteoarthritis” (J Med Chem, 2003).
# Key:
# [1] = biological target: T1, Interstitial collagenase (Homo sapiens) (UniProt P03956); experiment: Inhibition of Matrix metalloprotease-1 at 10 uM
# T1 sequence (whole entry): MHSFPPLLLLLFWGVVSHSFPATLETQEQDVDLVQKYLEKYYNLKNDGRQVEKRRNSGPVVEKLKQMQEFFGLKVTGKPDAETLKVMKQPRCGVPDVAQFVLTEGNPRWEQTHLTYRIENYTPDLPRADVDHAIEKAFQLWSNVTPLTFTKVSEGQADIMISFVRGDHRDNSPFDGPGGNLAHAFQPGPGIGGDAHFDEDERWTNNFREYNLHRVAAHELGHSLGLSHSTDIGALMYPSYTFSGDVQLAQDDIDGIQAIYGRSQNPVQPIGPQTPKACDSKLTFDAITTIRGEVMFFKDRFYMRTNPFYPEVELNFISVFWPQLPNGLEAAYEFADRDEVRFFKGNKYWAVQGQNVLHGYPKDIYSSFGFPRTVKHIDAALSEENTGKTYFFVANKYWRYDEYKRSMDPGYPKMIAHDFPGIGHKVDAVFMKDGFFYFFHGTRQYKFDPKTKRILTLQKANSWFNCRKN
# Summary of the method: (§1)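 Single-point enzyme inhibition at 10 µM inhibitor, reported as percent inhibition. Full dose-response curves were run only where inhibition reached at least 60% at 10 µM.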
# [2] = biological target: T2, Disintegrin and metalloproteinase domain-containing protein 17 (Homo sapiens, UniProt P78536); experiment: In vitro inhibition against tumor necrosis factor alpha converting enzyme at 10 uM concentration; summary of the method: as §1
# Interstitial collagenase [3] = biological target: T3, Interstitial collagenase (Homo sapiens, UniProt P03956); experiment: In vitro inhibition of matrix metalloprotease-1
# T3 sequence (P03956 whole entry): T1 sequence (whole entry)
# [4] = biological target: T4, Matrix metalloproteinase-9 (Homo sapiens, UniProt P14780); experiment: In vitro inhibition of matrix metalloprotease-9
# Summary of the method: (§2)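 Each inhibitor concentration tested in triplicate. IC50 derived from a four-parameter logistic fit of the data within a single experiment, and the reported value is the mean of the triplicate values.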
# Mus musculus [5] = experiment: Compound was tested in vivo for inhibition using dialysis implant, values expressed relative to activity of CGS-27023 at dose 25 mg/kg(po)(68 +/-3); assay type: functional
# Summary of the method: (§3)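 Groups of mice dosed orally at 25 mg/kg with drug or vehicle carrying an implanted enzyme-containing dialysis bag. After 1 h of exposure, bag retrieved, and enzyme activity inside measured spectrophotometrically against bags from vehicle-treated mice. Percent inhibition expressed relative to CGS-27023 (set as 1) run as standard.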
# [6] = biological target: T4, Matrix metalloproteinase-9; experiment: Inhibition of Matrix metalloprotease-9 at 10 uM; summary of the method: as §1
# [7] = biological target: T2, Disintegrin and metalloproteinase domain-containing protein 17; experiment: Inhibition of Tumor necrosis factor alpha converting enzyme
# Mus musculus [8] = experiment: Compound was tested in vivo for inhibition using dialysis implant, value expressed relative to activity of CGS-27023 at dose 25 mg/kg(po) (66 +/- 4); assay type: functional; summary of the method: as §3
# Rattus norvegicus = experiment: Compound was tested in vivo for inhibition in rat sponge-wrapped cartilage model, value expressed relative to activity of CGS-27023 at dose 25 mg/kg (p.o.) in (52+/-4); assay type: functional; conditions: route oral
# Summary of the method: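 Oral dosing at 25 mg/kg once daily for 3 weeks, with CGS-27023 as comparator. Read-out was percent inhibition of degradation of bovine cartilage in the sponge-wrapped implant.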
# Mus musculus [9] = experiment: Compound was tested in vivo for inhibition using dialysis implant, values expressed relative to activity of CGS-27023 at dose 25 mg/kg(po)(60 +/-4); assay type: functional; summary of the method: as §3
# Collagenase 3 [10] = biological target: T5, Collagenase 3 (Homo sapiens, UniProt P45452); experiment: In vitro inhibition of matrix metalloprotease-13
# Mus musculus [11] = experiment: Compound was tested in vivo for inhibition using dialysis implant data, value expressed relative to activity of CGS-27023 at dose 25 mg/kg(po)(67 +/-3); assay type: functional; summary of the method: as §3
# Mus musculus [12] = experiment: Compound was tested in vivo for inhibition using dialysis implant data, value expressed relative to activity of CGS-27023 at dose 25 mg/kg(po) (73 +/-4); assay type: functional; summary of the method: as §3
# [13] = biological target: T2, Disintegrin and metalloproteinase domain-containing protein 17; experiment: Inhibition of Tumor necrosis factor alpha converting enzyme at 10 uM
# Interstitial collagenase [14] = biological target: T3, Interstitial collagenase; experiment: Inhibition of Matrix metalloprotease-1; summary of the method: as §2
# [15] = biological target: T4, Matrix metalloproteinase-9; experiment: Inhibition of Matrix metalloprotease-9; summary of the method: as §2
# Collagenase 3 [16] = biological target: T5, Collagenase 3; experiment: Inhibition of Matrix metalloprotease-13
# Mus musculus [17] = experiment: Compound was tested in vivo for inhibition using dialysis implant, value expressed relative to activity of CGS-27023 at dose 25 mg/kg(po)(53 +/- 4); assay type: functional; summary of the method: as §3
# Mus musculus [18] = experiment: Compound was tested in vivo for inhibition using dialysis implant, value expressed relative to activity of CGS-27023 at dose 25 mg/kg (p.o.) (66+/-4); assay type: functional; conditions: route oral; summary of the method: as §3
# Mus musculus [19] = experiment: Compound was tested in vivo for inhibition using dialysis implant, value expressed relative to activity of CGS-27023 at dose 25 mg/kg(po) (77+/-3); assay type: functional; summary of the method: as §3
# Mus musculus [20] = experiment: Compound was tested in vivo for inhibition using dialysis implant, value expressed relative to activity of CGS-27023 at dose 25 mg/kg(po)(53 +/-4); assay type: functional; summary of the method: as §3
# T4 sequence (P14780 whole entry): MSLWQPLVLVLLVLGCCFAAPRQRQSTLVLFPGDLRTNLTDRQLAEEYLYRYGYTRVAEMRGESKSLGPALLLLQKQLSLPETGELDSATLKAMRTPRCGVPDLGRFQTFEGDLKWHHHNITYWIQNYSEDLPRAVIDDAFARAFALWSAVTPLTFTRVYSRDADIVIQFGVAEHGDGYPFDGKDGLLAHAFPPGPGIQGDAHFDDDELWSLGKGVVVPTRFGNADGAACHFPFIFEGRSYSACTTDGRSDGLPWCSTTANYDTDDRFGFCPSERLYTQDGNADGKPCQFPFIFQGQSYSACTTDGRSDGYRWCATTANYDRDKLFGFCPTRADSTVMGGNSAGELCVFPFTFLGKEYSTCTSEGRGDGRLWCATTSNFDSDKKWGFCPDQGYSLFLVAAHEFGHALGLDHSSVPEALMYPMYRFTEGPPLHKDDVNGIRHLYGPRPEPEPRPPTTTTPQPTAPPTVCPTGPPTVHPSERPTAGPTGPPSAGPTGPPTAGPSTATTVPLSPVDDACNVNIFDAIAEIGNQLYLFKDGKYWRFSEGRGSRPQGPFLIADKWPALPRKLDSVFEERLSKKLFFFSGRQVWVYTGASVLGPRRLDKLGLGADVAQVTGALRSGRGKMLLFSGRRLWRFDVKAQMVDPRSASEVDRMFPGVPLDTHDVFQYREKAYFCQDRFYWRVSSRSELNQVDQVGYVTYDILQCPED
# T2 sequence (P78536 whole entry, the tested form may be a part): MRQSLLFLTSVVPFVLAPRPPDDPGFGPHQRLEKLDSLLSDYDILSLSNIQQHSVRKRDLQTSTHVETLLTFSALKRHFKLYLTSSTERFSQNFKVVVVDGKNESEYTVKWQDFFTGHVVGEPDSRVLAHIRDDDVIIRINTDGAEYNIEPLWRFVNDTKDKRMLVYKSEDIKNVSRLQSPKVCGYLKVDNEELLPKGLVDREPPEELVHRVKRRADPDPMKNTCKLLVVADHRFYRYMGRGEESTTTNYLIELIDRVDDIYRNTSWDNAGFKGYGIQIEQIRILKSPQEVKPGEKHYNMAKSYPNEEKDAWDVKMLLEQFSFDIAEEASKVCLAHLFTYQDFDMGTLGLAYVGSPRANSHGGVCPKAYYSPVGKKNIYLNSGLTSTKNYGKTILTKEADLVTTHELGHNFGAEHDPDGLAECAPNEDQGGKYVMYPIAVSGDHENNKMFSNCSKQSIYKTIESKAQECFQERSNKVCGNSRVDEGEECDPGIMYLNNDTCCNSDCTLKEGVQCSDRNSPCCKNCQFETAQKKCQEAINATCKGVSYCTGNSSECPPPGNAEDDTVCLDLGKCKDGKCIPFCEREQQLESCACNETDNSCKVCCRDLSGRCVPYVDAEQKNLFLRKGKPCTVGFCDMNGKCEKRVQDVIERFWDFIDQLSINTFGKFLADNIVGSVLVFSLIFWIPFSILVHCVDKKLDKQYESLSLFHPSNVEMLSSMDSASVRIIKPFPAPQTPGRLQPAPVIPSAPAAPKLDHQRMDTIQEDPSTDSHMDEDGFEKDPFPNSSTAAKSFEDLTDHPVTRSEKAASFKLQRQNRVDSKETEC
structure (smiles),measurement,setting,value
CCCCC(C(=O)NO)S(=O)(=O)c1ccc(OC)cc1 (centres undefined),inhibition,[1],8%
same,inhibition,[2],54%
COc1ccc(CS(=O)(=O)C(C)(Cc2ccccc2)C(=O)NO)cc1 (centres undefined),IC50,Interstitial collagenase [3],10 nM
same,inhibition,[2],3%
COc1ccc(S(=O)(=O)[C@](C)(Cc2ccc(OCCN3CCCCC3)cc2)C(=O)NO)cc1 (stereo in doubt; form 2),IC50,Interstitial collagenase [3],154 nM
same,IC50,[4],5 nM
same,inhibition in vivo at 25 mg/kg,Mus musculus [5],69%
CCCC[C@@](Cc1cccnc1)(C(=O)NO)S(=O)(=O)c1ccc(OC)cc1,inhibition,[6],88%
same,IC50,[7],764 nM
COc1ccc(S(=O)(=O)C(C)(Cc2ccc3ccccc3c2)C(=O)NO)cc1 (centres undefined),IC50,[4],8 nM
COc1ccc(S(=O)(=O)C(C)(Cc2ccc(OCCN3CCCCCC3)cc2)C(=O)NO)cc1 (centres undefined),inhibition in vivo at 25 mg/kg,Mus musculus [8],65%
same,inhibition in vivo at 25 mg/kg,Rattus norvegicus,67%
same,inhibition,[2],29%
COc1ccc(S(=O)(=O)C(CC=C(C)C)(CC=C(C)C)C(=O)NO)cc1,IC50,[4],0.5 nM
CCCCCCCCCCCCC(C(=O)NO)S(=O)(=O)c1ccc(OC)cc1 (centres undefined),inhibition,[1],18%
COc1ccc(S(=O)(=O)[C@](C)(Cc2ccc(OCCN3CCCCC3)cc2)C(=O)NO)cc1 (stereo in doubt; form 1),IC50,Interstitial collagenase [3],2530 nM
same,IC50,[4],112 nM
same,inhibition in vivo at 25 mg/kg,Mus musculus [9],15%
COc1ccc(S(=O)(=O)C(Cc2ccccc2)C(=O)NO)cc1 (centres undefined),IC50,Collagenase 3 [10],100 nM
C#CCC(Cc1cccnc1)(C(=O)NO)S(=O)(=O)c1ccc(OC)cc1 (centres undefined),IC50,Collagenase 3 [10],32 nM
same,inhibition,[2],23%
COc1ccc(S(=O)(=O)C(CCC(C)C)(Cc2cccnc2)C(=O)NO)cc1 (centres undefined),inhibition,[2],41%
COc1ccc(S(=O)(=O)C(C)(Cc2cccnc2)C(=O)NO)cc1 (centres undefined),inhibition,[2],17%
CCN(CC)COc1ccc(CC(C)(C(=O)NO)S(=O)(=O)c2ccc(-c3ccco3)cc2)cc1 (centres undefined),IC50,Interstitial collagenase [3],14 nM
same,IC50,[4],4 nM
same,IC50,Collagenase 3 [10],2 nM
same,inhibition,[2],45%
COc1ccc(S(=O)(=O)C(C)(Cc2ccc(OCCN3CCOCC3)cc2)C(=O)NO)cc1 (centres undefined),IC50,Interstitial collagenase [3],413 nM
same,IC50,[4],21 nM
same,inhibition in vivo at 25 mg/kg,Mus musculus [11],48%
same,inhibition,[2],47%
C=CCC(CC=C)(C(=O)NO)S(=O)(=O)c1ccc(OC)cc1,inhibition,[2],7%
COc1ccc(S(=O)(=O)C(C)(Cc2ccc(OCCCN3CCN(c4cccc(Cl)c4)CC3)cc2)C(=O)NO)cc1 (centres undefined),IC50,[4],7 nM
same,inhibition,[2],40%
same,inhibition in vivo at 25 mg/kg,Mus musculus [12],72%
CCCCCCCCS(=O)(=O)C(C)(Cc1ccc(OCCN2CCCCC2)cc1)C(=O)NO (centres undefined),IC50,Interstitial collagenase [3],10 nM
same,IC50,[4],23 nM
same,IC50,Collagenase 3 [10],55 nM
same,inhibition,[2],65%
COc1ccc(S(=O)(=O)C(C(=O)NO)C(C)C)cc1 (centres undefined),inhibition,[6],27%
same,inhibition,[2],52%
CCCCCCCCS(=O)(=O)C(C)(Cc1ccccc1)C(=O)NO (centres undefined),inhibition,[2],1%
COc1ccc(S(=O)(=O)C(C)(Cc2ccc(-c3ccccc3)cc2)C(=O)NO)cc1 (centres undefined),inhibition,[2],17%
CC(Cc1ccccc1)(C(=O)NO)S(=O)(=O)c1cccs1 (centres undefined),IC50,Interstitial collagenase [3],49 nM
same,IC50,[4],49 nM
same,IC50,Collagenase 3 [10],37 nM
same,inhibition,[2],20%
COc1ccc(S(=O)(=O)C(C)(Cc2ccccc2)C(=O)NO)cc1 (centres undefined),inhibition,[2],15%
COc1ccc(S(=O)(=O)C(C)(Cc2ccc(OCCN(C(C)C)C(C)C)cc2)C(=O)NO)cc1 (centres undefined),inhibition,[13],31%
CCOc1ccc(S(=O)(=O)C(C)(Cc2ccc(OCCN(CC)CC)cc2)C(=O)NO)cc1 (centres undefined),IC50,Interstitial collagenase [14],627 nM
same,IC50,[15],11 nM
same,IC50,Collagenase 3 [16],16 nM
same,inhibition in vivo at 25 mg/kg,Mus musculus [17],74%
C#CCC(CC#C)(C(=O)NO)S(=O)(=O)c1ccc(OC)cc1,inhibition,[2],20%
CCN(CC)CCOc1ccc(CC(C)(C(=O)NO)S(=O)(=O)c2ccc(OC)cc2)cc1 (centres undefined),IC50,[4],13 nM
same,IC50,Collagenase 3 [10],15 nM
same,inhibition in vivo at 25 mg/kg,Mus musculus [18],68%
same,inhibition,[2],39%
CC(Cc1ccc(OCCN2CCCCC2)cc1)(C(=O)NO)S(=O)(=O)c1cccs1 (centres undefined),IC50,Interstitial collagenase [3],99 nM
same,IC50,[4],79 nM
same,IC50,Collagenase 3 [10],85 nM
same,inhibition,[2],51%
COc1ccc(S(=O)(=O)C(C)(Cc2ccc(OCCN3CCCCC3)cc2)C(=O)NO)cc1 (centres undefined),inhibition in vivo at 25 mg/kg,Mus musculus [19],78%
same,inhibition in vivo at 25 mg/kg,Rattus norvegicus,69%
same,inhibition,[2],41%
CCCCCCCC[C@@](Cc1cccnc1)(C(=O)NO)S(=O)(=O)c1ccc(OC)cc1,IC50,[7],669 nM
COc1ccc(S(=O)(=O)C(C)(C/C=C/c2ccccc2)C(=O)NO)cc1 (centres undefined),IC50,Interstitial collagenase [3],299 nM
same,IC50,[4],16 nM
same,IC50,Collagenase 3 [10],12 nM
same,inhibition,[2],65%
COc1ccc(S(=O)(=O)C(Cc2cccnc2)(CC(C)C)C(=O)NO)cc1 (centres undefined),IC50,Interstitial collagenase [3],1000 nM
same,inhibition,[2],42%
CCCC(CCC)(C(=O)NO)S(=O)(=O)c1ccc(OC)cc1,inhibition,[1],30%
same,inhibition,[2],24%
CC(C)=CCC(CC=C(C)C)(C(=O)NO)S(=O)(=O)c1ccc(C)cc1,IC50,Collagenase 3 [10],6 nM
same,inhibition,[2],36%
CCCCOc1ccc(S(=O)(=O)C(C)(Cc2ccc(OCCN3CCCCC3)cc2)C(=O)NO)cc1 (centres undefined),IC50,[4],3 nM
same,inhibition in vivo at 25 mg/kg,Mus musculus [20],64%
same,inhibition,[2],30%
